Assay outcomes: PubChem, several laboratories
Most compounds without a hit are left out; they make up all but 0.74% or so of the library.
RGS7-Gao reg: regulators of human RGS7-Galphao interaction. P09471. Multiplexed bead flow cytometry, RGS7-Galphao binding; actives lie on both sides. binding response (% of control), % at 10 µM. actives 0.35% (n = 220,000). AID 1439; in the data active = binding response below about 49% or above about 150%; inconclusive = no clear call, values can overlap the other calls; inactive = in between;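 note: fluorescent Galphao held in activated GDP-AlF4 state binding bead-coupled RGS7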
Target sequence (P09471 whole entry, looked up): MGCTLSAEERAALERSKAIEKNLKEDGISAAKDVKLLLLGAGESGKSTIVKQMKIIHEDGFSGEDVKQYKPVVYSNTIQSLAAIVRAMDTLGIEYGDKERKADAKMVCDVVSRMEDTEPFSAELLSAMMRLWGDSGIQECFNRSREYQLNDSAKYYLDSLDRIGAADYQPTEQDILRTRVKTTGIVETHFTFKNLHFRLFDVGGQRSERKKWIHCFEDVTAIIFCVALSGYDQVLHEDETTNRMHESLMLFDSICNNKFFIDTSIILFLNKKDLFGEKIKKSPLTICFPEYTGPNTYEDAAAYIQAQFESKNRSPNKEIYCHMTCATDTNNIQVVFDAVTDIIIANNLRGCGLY
RGS8-Gao: modulates binding of RGS8 to human Galphao; P09471; multiplexed bead flow cytometry; actives lie on both sides; response (percent of control binding), % at 10 µM; actives 0.34% (n = 220,000); in the data active = response below about 60% or above about 140%; inactive = in between;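 note: Galphao activated as the GDP aluminium fluoride complex binding bead-coupled RGS8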
Calb biofilm kill: mixtures killing C. albicans biofilm | C. albicans biofilm persisters + clotrimazole, fluorescence viability; primary screen in compound mixtures of four per well | inhibition, % at 7.6 µM | actives 0.02% (n = 120,000);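 active = inhibition above 30.3% in the primary screen of four-compound pools, then above 30% when the compound was retested; inconclusive = passed the primary limit but could not be retested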;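 note: compounds exposed to preformed 24 h biofilms for 48 h; 0% = untreated biofilm control and 100% = clotrimazole plus chlorhexidine kill blank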
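System: C. albicans CAF4-2 wild-type biofilms; Medium: RPMI/MOPS medium, pH 7.0; Reagent: Clotrimazole, 50 µg/mL; Times: biofilm formation 24 h, compound exposure 48 h, 37 °C; Detection: 2-h Alamar Blue fluorescence, 535/590 nm excitation/emission; Evaluation: percent inhibition of biofilm viability.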
RGS16-Gao HTS: modulates binding between human RGS16 and Galphao | actives 0.38% (n = 220,000) | binding response (% of control), % at 10 µM | bead-based flow cytometry RGS16-Galphao binding, fluorescence; actives lie on both sides | O15492+P09471;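 note: Galphao activated by GDP with aluminum fluoride before binding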
Target sequence (O15492 whole entry, looked up): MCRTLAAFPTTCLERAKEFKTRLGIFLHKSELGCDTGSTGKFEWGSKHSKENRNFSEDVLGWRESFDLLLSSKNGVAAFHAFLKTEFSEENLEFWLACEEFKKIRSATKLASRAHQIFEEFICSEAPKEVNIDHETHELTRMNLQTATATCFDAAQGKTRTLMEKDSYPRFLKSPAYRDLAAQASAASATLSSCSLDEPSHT
Target sequence (P09471 whole entry, looked up): as the sequence (P09471 whole entry, looked up) above
RGS4-Gao reg: modulates binding of RGS4 to human Galphao; P09471; Multiplexed bead flow cytometry; actives lie on both sides; binding response (% of control), % at 10 µM; actives 0.33% (n = 220,000); in the data active = binding response below about 49% or above about 150%; inactive = in between;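 note: fluorescent Galphao activated with aluminum fluoride binding bead-coupled RGS4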
RGS4-Gao HTS: modulates binding between human RGS4 and Galphao | shares compounds with RGS16-Gao HTS | multiplexed bead flow cytometry, RGS–Galpha-o binding | RGS4–Galpha-o binding response, % at 10 µM | actives 99% (n = 1,600);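 note: fluorescently labeled Galpha-o bound to GDP with aluminium fluoride binding biotinylated RGS beads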
Biotin-avidin: biotin-avidin bead binding disruption counter-screen | shares compounds with RGS16-Gao HTS | 1,700 tested, under 10 active | streptavidin beads, fluorescein-biotin binding, flow cytometry | inhibition, % at 10 µM;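 active = inhibition above 50%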;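 note: median green fluorescence of gated singlet beads compared with DMSO control wells; 0% = DMSO wells and 100% = complete loss of bead fluorescence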
RGS8-Gao confirm: confirmation of regulators of human RGS8-Galphao interaction. shares compounds with RGS16-Gao HTS. bead-based flow cytometry RGS8-Galphao binding, fluorescence; actives lie on both sides. binding response (% of control), % at 10 µM. actives 3% (n = 1,700). AID 1836; in the data active = binding response below about 72% or above about 130%; inactive = in between;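 note: Galphao activated as GDP AlF4 complex before binding bead RGS8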
RGS7-Gao confirm: RGS7-Galphao interaction regulation, single point confirmation. shares compounds with RGS16-Gao HTS. bead-based flow cytometry RGS7-Galphao binding; actives lie on both sides. actives 7.8% (n = 1,700). response (percent of control binding), % at 10 µM. AID 1837; in the data active = response below about 75% or above about 130%; inactive = in between;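 note: fluorescent Galphao activated with GDP and aluminum fluoride binding bead-coupled RGS7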
RGS16-Gao single: RGS16-Galphao interaction regulation, single point confirmation | shares compounds with RGS16-Gao HTS | bead-based flow cytometry, RGS16-Galphao binding; actives lie on both sides | response (% of control binding), % at 10 µM | actives 4% (n = 1,700) | AID 1838; in the data active = response below about 74% or above about 130%; inactive = in between;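 note: Galphao activated as the GDP aluminium fluoride complex binding bead-coupled RGS16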
RGS4-Gao confirm: confirmation of regulators of human RGS4-Galphao interaction; shares compounds with RGS16-Gao HTS; RGS4-Galphao binding, multiplexed bead flow cytometry; actives lie on both sides; binding response (% of control), % at 10 µM; actives 4% (n = 1,700); in the data active = binding response below about 74% or above about 130%; inactive = in between
RGS19-Gao single: RGS19-Galphao interaction regulation, single point confirmation; actives 5% (n = 1,700); response (percent of control binding), % at 10 µM; shares compounds with RGS16-Gao HTS; bead-based flow cytometry RGS19-Galphao binding; actives lie on both sides; in the data active = response below about 50% or above about 160%; inactive = in between;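 note: 100% = no compound control and 0% = blank background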
* = called active by the depositor; i = inactive; ? = inconclusive; nt = no result shown; [ ] = another dose, or the depositor's remark. Unless noted, the rule behind the calls is not given here.

SMILES | RGS7-Gao reg | RGS8-Gao | Calb biofilm kill | RGS16-Gao HTS | RGS4-Gao reg | RGS4-Gao HTS | Biotin-avidin | RGS8-Gao confirm | RGS7-Gao confirm | RGS16-Gao single | RGS4-Gao confirm | RGS19-Gao single
CNCCCNC(=O)c1ccc(/C=N/O)nc1 | 102 | 100 | 5 | 102 | 101 | nt | nt | nt | nt | nt | nt | nt
CCOC(=O)CSc1nc2ccccc2c(=O)n1CC1CCCO1 (stereo unspecified) | 72 | 57* | nt | 7 | 71 | 71* | 0 | 101 | 100 | 100 | 101 | 95
COc1c(Br)cc(C(N)=O)cc1OCc1ccccc1 | 77 | 69 | 33 | -1.3* | 77 | 77* | 1 | 101 | 99 | 102 | 101 | 103
CCCc1cc(-n2ccnc2)n2c(nc3ccccc32)c1C#N | 151*[activator] | 119 | nt | 192*[activator] | 162*[activator] | nt | 7 | 101 | 119 | 110 | 111 | 138
CCN(CC)S(=O)(=O)c1ccc(OC)c(NC(=O)C(Cc2ccccc2)N2C(=O)c3ccccc3C2=O)c1 (stereo unspecified) | 87 | 92 | 2 | 84 | 89 | nt | nt | nt | nt | nt | nt | nt
Cc1ccc(S(=O)(=O)CCC(=O)Nc2ccc(F)cc2)cc1 | ? | 102 | 30 | 101 | 102 | nt | nt | nt | nt | nt | nt | nt
CCCOC(=O)c1ccc(OC(=O)c2ccco2)cc1 | 137 | 122 | nt | i | 176*[activator] | nt | -1 | 100 | 92 | 101 | 100 | 102
C=CCSc1nnc2c(n1)OC(c1ccccn1)N(C(C)=O)c1ccccc1-2 (stereo unspecified) | 168*[activator] | 99 | nt | 114 | 122 | 122* | 2 | 103 | 104 | 104 | 103 | 102
O=[N+]([O-])c1cc2c(cc1/C=N/n1c(-c3ccccn3)n[nH]c1=S)OCO2 | 84 | 72 | 15 | -3.6* | 86 | 86* | 2 | 95 | 115 | 86 | 98 | 76
C/C(=N/NC(=O)CCC(=O)Nc1cccc(Cl)c1)c1ccc(C)cc1 | 98 | 85 | 19 | 63 | 94 | nt | nt | nt | nt | nt | nt | nt
COc1ccc(N(CC(=O)Nc2ccc(F)c(Cl)c2)S(=O)(=O)c2c(C)noc2C)cc1 | 100 | 101 | nt | 102 | 98 | nt | nt | nt | nt | nt | nt | nt
CCn1c(Sc2ccc([N+](=O)[O-])cn2)nnc1-c1ccco1 | 91 | 76 | 27 | 36 | 95 | nt | nt | nt | nt | nt | nt | nt
CCN1CCN(Cc2cc(=O)oc3ccc(Cl)cc23)CC1 | 107 | 144*[activator] | nt | 245 | 108 | 108* | 2 | 102 | 103 | 102 | 98 | 107
COc1cccc(CN(C(=O)/C=C/c2ccc(Cl)cc2)C2CCS(=O)(=O)C2)c1 (stereo unspecified) | 102 | 101 | 10 | 101 | 97 | nt | nt | nt | nt | nt | nt | nt
CCCCc1ccc(NC(=O)C(C)CC)cc1 (stereo unspecified) | 99 | 101 | -2 | 101 | 101 | nt | nt | nt | nt | nt | nt | nt
Cc1nnc(NC(=O)c2ccccc2Oc2ccccc2)s1 | 102 | 98 | 13 | 103 | 98 | nt | nt | nt | nt | nt | nt | nt
Cc1ccc(-c2sc(C)nc2CC(=O)O)cc1 | 96 | 101 | nt | 104 | 100 | nt | nt | nt | nt | nt | nt | nt
COc1cccc(Cn2c(C3CC3)nc3ccc(NC(=O)c4ccco4)cc3c2=O)c1 | 579*[activator] | 76 | nt | 134 | 77 | 77* | 0 | 102 | 106 | 104 | 102 | 99
Cc1ccc(C2=N/C(=C\N3CCCCC3)C(=O)O2)cc1 | 169*[activator] | 115 | nt | 204*[activator] | 198*[activator] | nt | -2 | 101 | 101 | 101 | 103 | 99
OCCN1CCN(c2cc(C(F)(F)F)nc3c(F)cccc23)CC1 | ? | 11* | 22 | -6.6* | -9.0* | nt | 0 | 102 | 100 | 103 | 100 | 107
COC(=O)c1cc(C(=O)NCCC(C)C)cc([N+](=O)[O-])c1 | 101 | 100 | 15 | 101 | 99 | nt | nt | nt | nt | nt | nt | nt
COc1ccc([N+](=O)[O-])cc1N(CC(=O)NCCCOC(C)C)S(C)(=O)=O | 97 | 100 | 8 | 101 | 99 | nt | nt | nt | nt | nt | nt | nt
CC(C)n1c(NCCO)nc2ccccc21 | 37* | 57* | 10 | 49 | 49* | nt | 3 | 104 | 96 | 100 | 100 | 98
COc1ccc(C(=O)OC(C)CN2CCOCC2)cc1OC (stereo unspecified) | 102 | 101 | nt | 105 | 103 | nt | nt | nt | nt | nt | nt | nt
CCCCn1nnc(NC(=O)c2cc3ccccc3o2)n1 | 127 | 148*[activator] | nt | 426 | 134 | 134* | 1 | 110 | 119 | 111 | 115 | 106
SMILES | RGS7-Gao reg | RGS8-Gao | Calb biofilm kill | RGS16-Gao HTS | RGS4-Gao reg | RGS4-Gao HTS | Biotin-avidin | RGS8-Gao confirm | RGS7-Gao confirm | RGS16-Gao single | RGS4-Gao confirm | RGS19-Gao single
COc1ccc(NC(=O)COC(C)=O)cc1Cl | 103 | 102 | 10 | 100 | 104 | nt | nt | nt | nt | nt | nt | nt
CNC(=O)CN(C)S(=O)(=O)c1ccc(OC)c(Cl)c1 | 19* | 16* | nt | 17* | 25* | nt | -1 | 99 | 87 | 99 | 97 | 81
O=C(NCC1CC1)NC(=O)c1c(F)cccc1Cl | ? | 42* | 13 | 9.3* | 5.7* | nt | 0 | 102 | 99 | 103 | 104 | 105
Cn1c(=O)n(C)c2cc(/C=C3/SC(=O)N(CC(=O)N4CCOCC4)C3=O)ccc21 | 96 | 93 | 11 | 83 | 95 | nt | nt | nt | nt | nt | nt | nt
CN(Cc1cn(C)nc1-c1ccccc1F)CC1CCCCO1 (stereo unspecified) | 46* | 67 | 7 | 78 | 74 | 74* | 0 | 101 | 100 | 102 | 102 | 97
S=c1[nH]nc(-c2cccs2)n1/N=C/c1c(Cl)cccc1Cl | 103 | 94 | 11 | 91 | 101 | nt | nt | nt | nt | nt | nt | nt
CCC1(C(=O)OC)NC(c2cccc(F)c2)C2C(=O)N(C)C(=O)C21 (stereo unspecified) | 103 | 101 | 12 | 104 | 100 | nt | nt | nt | nt | nt | nt | nt
O=C(CSc1nnc(CCCO)n1-c1ccccc1)NCCc1ccccc1 | 16* | 8.7* | nt | 0.4* | 22* | nt | -1 | 108 | 107 | 109 | 103 | 118
Cc1cccc(NC(=O)C2(c3cccs3)CCOCC2)n1 | 100 | 99 | 20 | 98 | 100 | nt | nt | nt | nt | nt | nt | nt
Cc1ccc(-c2csc(NC(=O)CSc3nnc4c(n3)[nH]c3ccccc34)n2)cc1 | 92 | 94 | 16 | 93 | 89 | nt | nt | nt | nt | nt | nt | nt
CCOc1ccccc1N1CCN(C(=O)c2ccncc2)CC1 | 103 | 101 | nt | 102 | 102 | nt | nt | nt | nt | nt | nt | nt
